Measurements reported in ChEMBL document CHEMBL4823286, “Synthesis and evaluation of novel 2,4-diaminopyrimidines bearing a sulfoxide moiety as anaplastic lymphoma kinase (ALK) inhibition agents” (Bioorg Med Chem Lett, 2021).

Tests used:
BaF3 = experiment: Antiproliferative activity against mouse BaF3 cells overexpressing ALK assessed as inhibition of cell proliferation measured by CCK8 assay; type: functional, cell-based
How it was run: (§1)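 Cell proliferation inhibition; IC50 given as mean ± SD of three independent experiments.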

NCI-H2228 = experiment: Antiproliferative activity against human NCI-H2228 cells assessed as inhibition of cell proliferation measured by CCK8 assay; type: functional, cell-based; how it was run: as §1

## CC[S+]([O-])c1cc(F)ccc1Nc1nc(Nc2ccc(N(C)CCN(C)C)cc2OC)ncc1Cl (configuration not stated)
BaF3
  IC50: 34.7 nM
NCI-H2228
  IC50: 84.3 nM
